The source of these data is ChEMBL document CHEMBL1131485, “Novel potent and selective central 5-HT3 receptor ligands provided with different intrinsic efficacy. 1. Mapping the central 5-HT3 receptor binding site by arylpiperazine derivatives” (J Med Chem, 1998).

A value given as a limit tells only on which side of the number the result lay.

The target in test [1] is T1, Serotonin 3 (5-HT3) receptor (Rattus norvegicus, UniProt P35563+Q9JJ16).
T1 sequence (P35563 whole entry): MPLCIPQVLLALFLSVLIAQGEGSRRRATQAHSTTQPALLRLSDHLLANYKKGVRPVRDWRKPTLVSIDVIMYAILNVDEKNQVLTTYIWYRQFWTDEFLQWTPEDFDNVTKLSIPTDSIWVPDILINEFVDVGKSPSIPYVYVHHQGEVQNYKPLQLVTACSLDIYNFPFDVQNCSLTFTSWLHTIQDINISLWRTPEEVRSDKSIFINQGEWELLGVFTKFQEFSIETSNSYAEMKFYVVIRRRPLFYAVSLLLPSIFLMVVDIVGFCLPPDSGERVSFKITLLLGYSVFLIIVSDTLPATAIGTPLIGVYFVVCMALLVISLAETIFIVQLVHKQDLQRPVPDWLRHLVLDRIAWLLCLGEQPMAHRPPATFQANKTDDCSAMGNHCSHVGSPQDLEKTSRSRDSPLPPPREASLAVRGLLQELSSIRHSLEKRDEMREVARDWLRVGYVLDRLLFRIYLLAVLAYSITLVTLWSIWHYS
T1 sequence (Q9JJ16 whole entry): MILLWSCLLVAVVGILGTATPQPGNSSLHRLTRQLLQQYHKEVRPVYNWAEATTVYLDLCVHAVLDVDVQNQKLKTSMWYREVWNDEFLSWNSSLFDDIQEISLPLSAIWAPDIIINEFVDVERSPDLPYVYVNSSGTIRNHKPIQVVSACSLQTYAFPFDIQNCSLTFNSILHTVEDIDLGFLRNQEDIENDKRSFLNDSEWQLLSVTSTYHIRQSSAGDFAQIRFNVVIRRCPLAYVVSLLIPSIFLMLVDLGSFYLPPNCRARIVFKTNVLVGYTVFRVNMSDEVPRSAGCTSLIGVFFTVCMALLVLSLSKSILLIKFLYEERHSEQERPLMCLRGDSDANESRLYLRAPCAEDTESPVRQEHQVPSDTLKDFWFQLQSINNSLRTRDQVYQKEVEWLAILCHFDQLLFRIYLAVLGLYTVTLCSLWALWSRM
Kind of test: Binding affinity at 5-hydroxytryptamine 3 receptor in rat cortical membrane by [3H]graniestron displacement. Format: cell membranes. The method, boiled down: (§1)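 Cortex and hippocampus of male Wistar rats homogenized in 50 mM Hepes pH 7.4 and assayed in 50 mM Hepes HCl pH 7.4. Filtered on GF/B presoaked in 0.1% polyethylenimine. Ki by Cheng-Prusoff from IC50. Mean ± SEM of three.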

Test [2] has as its target T1, Serotonin 3 (5-HT3) receptor. Kind of test: Ability to displace [3H]granisetron specifically bound to 5-hydroxytryptamine 3 receptor in rat cortical membrane. The class given is cell membranes. Summed up:
as §1

Test [3] has as its target T2, 5-hydroxytryptamine receptor 1A (Rattus norvegicus, UniProt P19327).
T2 sequence (P19327 whole entry): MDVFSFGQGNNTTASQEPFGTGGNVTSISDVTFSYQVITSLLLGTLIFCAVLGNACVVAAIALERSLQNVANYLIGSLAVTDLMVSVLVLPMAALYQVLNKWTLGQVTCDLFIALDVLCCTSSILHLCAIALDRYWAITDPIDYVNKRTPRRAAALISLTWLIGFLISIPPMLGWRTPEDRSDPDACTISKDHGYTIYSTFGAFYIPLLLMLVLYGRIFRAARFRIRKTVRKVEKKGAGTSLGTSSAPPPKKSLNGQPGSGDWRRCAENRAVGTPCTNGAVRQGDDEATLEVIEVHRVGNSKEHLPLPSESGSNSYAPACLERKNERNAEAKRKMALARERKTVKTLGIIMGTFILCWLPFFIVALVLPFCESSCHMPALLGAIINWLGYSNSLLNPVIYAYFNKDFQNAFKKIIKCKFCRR
As to the kind of experiment: Ability to displace [3H]- -OH-DPAT bound to 5-hydroxytryptamine 1A receptor in rat hippocampus. The class given is tissue-based. Summed up:
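Male Wistar rat hippocampal membranes in 50 mM Tris HCl pH 7.4. Stopped by GF/B filtration, counted by scintillation. IC50 from competition curves, converted to Ki by Cheng-Prusoff. Mean ± SEM of three determinations.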

Test [4] has as its target 5-hydroxytryptamine receptor 1B (Rattus norvegicus, UniProt P28564). As to the kind of experiment: Ability to displace [3H]5-HT bound to 5-hydroxytryptamine 1B receptor in rat striatum. The class given is tissue-based. The method, boiled down:
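Striatal membranes from male Wistar rats in 50 mM Tris HCl pH 7.7 with 10 μM pargyline, 4 mM CaCl2 and 0.1% ascorbic acid. Filtration and scintillation counting. Ki from IC50 via Cheng-Prusoff. Mean ± SEM, n=3.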

The target in test [5] is 5-hydroxytryptamine receptor 2A (Rattus norvegicus, UniProt P14842). As to the kind of experiment: Ability to displace [3H]ketanserin bound to 5-hydroxytryptamine 2A receptor in rat pre-frontal cortex. Format: tissue-based. The method, boiled down:
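Rat prefrontal cortex membranes (male Wistar) in 50 mM Tris HCl pH 7.7. […] Nonspecific binding with 3 μM ketanserin. Filtered and counted by scintillation. IC50 converted to Ki via Cheng-Prusoff. Mean ± SEM of three determinations.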

Test [6] addresses T3, 5-hydroxytryptamine receptor 2C (Rattus norvegicus, UniProt P08909).
T3 sequence (P08909 whole entry): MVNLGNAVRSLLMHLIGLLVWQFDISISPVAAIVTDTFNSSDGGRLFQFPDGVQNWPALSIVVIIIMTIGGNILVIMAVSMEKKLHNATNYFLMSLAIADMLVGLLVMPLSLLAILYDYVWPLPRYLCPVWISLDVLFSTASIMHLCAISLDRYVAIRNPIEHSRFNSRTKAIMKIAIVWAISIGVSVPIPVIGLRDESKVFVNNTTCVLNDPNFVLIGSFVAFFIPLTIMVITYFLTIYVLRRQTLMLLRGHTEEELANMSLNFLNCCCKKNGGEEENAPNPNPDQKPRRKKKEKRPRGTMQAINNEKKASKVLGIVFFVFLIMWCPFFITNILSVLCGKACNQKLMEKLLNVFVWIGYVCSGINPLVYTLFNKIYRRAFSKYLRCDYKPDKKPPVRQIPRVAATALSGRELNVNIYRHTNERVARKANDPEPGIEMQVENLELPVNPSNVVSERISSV
As to the kind of experiment: Ability to displace [3H]mesulergine bound to 5-hydroxytryptamine 2C receptor in rat cortex. Format: tissue-based. The method, boiled down: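 Cortical membranes from male Wistar rats in 50 mM Tris HCl pH 7.7 with 10 μM pargyline, 4 mM CaCl2 and 0.1% ascorbic acid. Nonspecific binding with 1 μM mianserine. Filtration assay. Ki from IC50 via Cheng-Prusoff. Mean ± SEM, n=3.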

Test [7] has as its target Sodium-dependent serotonin transporter (Rattus norvegicus, UniProt P31652). Kind of test: Ability to displace [3H]paroxetine bound to Serotonin transporter receptor in rat forebrain. Summed up: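 Rat forebrain membranes (male Wistar), stored at -80 °C, in 50 mM Tris HCl pH 7.4. Nonspecific binding with 1 μM 6-nitroquipazine. Filtered on GF/B presoaked in 0.5% polyethylenimine. Ki from IC50 via Cheng-Prusoff. Mean ± SEM of three.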

Sequence of Sodium-dependent serotonin transporter (P31652 whole entry): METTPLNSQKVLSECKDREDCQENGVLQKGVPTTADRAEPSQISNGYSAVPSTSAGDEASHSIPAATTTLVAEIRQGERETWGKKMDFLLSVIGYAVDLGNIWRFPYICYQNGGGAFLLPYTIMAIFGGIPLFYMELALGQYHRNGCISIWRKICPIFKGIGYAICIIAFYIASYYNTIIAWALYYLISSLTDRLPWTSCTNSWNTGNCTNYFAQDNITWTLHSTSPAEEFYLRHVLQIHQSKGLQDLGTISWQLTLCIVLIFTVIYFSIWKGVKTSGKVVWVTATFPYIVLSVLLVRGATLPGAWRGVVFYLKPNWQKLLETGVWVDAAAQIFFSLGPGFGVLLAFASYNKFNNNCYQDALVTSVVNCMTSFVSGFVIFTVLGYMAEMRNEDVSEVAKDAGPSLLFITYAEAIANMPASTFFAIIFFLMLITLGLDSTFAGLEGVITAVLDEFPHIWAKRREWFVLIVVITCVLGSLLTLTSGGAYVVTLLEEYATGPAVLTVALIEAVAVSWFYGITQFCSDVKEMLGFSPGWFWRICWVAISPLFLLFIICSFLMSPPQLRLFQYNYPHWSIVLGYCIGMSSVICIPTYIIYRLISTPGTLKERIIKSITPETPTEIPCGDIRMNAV
Sequence of 5-hydroxytryptamine receptor 1B (P28564 whole entry): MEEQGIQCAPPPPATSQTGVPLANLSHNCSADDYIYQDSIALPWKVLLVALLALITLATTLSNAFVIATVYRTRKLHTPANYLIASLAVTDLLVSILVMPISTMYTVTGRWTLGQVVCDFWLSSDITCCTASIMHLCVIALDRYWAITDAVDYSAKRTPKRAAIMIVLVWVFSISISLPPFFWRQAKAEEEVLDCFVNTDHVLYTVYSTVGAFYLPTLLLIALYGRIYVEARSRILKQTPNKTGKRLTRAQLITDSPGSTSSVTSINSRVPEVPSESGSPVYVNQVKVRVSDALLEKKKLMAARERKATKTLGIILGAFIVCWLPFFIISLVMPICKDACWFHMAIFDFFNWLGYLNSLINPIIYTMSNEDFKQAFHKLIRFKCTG
Sequence of 5-hydroxytryptamine receptor 2A (P14842 whole entry): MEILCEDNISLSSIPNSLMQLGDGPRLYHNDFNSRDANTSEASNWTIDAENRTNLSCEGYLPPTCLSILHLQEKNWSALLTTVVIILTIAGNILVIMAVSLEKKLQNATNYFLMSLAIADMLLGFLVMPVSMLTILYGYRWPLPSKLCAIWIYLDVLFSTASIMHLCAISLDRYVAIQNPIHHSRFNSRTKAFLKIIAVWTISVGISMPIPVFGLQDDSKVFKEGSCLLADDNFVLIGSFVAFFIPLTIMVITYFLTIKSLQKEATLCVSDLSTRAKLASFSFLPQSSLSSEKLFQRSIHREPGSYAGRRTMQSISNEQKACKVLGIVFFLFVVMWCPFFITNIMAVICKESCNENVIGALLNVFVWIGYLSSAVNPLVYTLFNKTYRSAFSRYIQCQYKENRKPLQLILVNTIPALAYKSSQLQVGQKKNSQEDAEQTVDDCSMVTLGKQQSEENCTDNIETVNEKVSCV

On to `CN1CCN(c2cccc(C34C[C@H]5C[C@@H](C3)C[C@@H](C4)C5)n2)CC1`, for which the “Log Ki” value in test [1] is reported as under -6.26. Moreover, in test [2], the Ki is over 550 nM.

On to `c1ccc(CN2CCN(c3nc4ccccc4c4c3CCCC4)CC2)cc1`, for which, in test [2], affinity was put at a Ki of 11 nM.

Regarding `CN1CCN(c2ccc3c(n2)C2CCCCC2CC3)CC1` (stereo not given), the inhibitory constant (Ki) was 661 nM in test [1] and 660 nM in test [2].

With `CN1CCN(c2nc3c(c4c2CCCC4)CCCC3)CC1`, the Ki in test [1] and in test [2] was 110 nM throughout.

Compound `C[N+]1(C)CCN(c2nc3ccccc3c3c2CCCC3)CC1` came in with an inhibitory constant (Ki) in test [2] of 13 nM.

Take `CCN1CCN(c2nc3ccccc3c3c2CCCC3)CC1`: in test [2], the Ki was found to be 1.9 nM.

`CN1CCN(c2ccc3c(n2)CCc2ccccc2-3)CC1`: the values for the Ki in test [1] and in test [2] were 832 nM and 830 nM, respectively.

In test [2], `c1ccc2c3c(c(N4CCOCC4)nc2c1)CCCC3` yielded a Ki of over 17000 nM.

With `CN1CCN(c2ccc3c(n2)-c2ccccc2CCC3)CC1`, the “Log Ki” value in test [1] is listed as under -6.26. Also, the Ki in test [2] was over 550 nM.

In the case of `CN1CCN(c2nc3ccccc3c3c2CC2CCC3C2)CC1` (stereo not given), the Ki in test [3] was 2400 nM; in test [4], 2300 nM; in test [5], 3700 nM; in test [6], 2800 nM; in test [1], 0.832 nM; in test [2] it was 0.83 nM. This compound gave a Ki in test [7] of 24000 nM.

For the compound `CN1CCN(c2ccc3ccccc3n2)CC1`, the Ki in test [1] was 3.02 nM; in test [2], 3 nM.

With `CN1CCN(c2ccc3ccc4ccccc4c3n2)CC1`, the inhibition constant Ki in test [1] and in test [2] was 200 nM in each case.

With `CN1CCN(c2ccc3c(n2)-c2ccccc2CC3)CC1`, the inhibitory constant (Ki) in test [1] and in test [2] was 200 nM throughout.

Regarding `CN1CCN(c2ccc3c(n2)-c2ccccc2C3)CC1`, the inhibition constant Ki in test [3] was 5700 nM; in test [4], 3800 nM; in test [5] it was 2600 nM; in test [6] it was 16000 nM; in test [1], 14.1 nM; in test [2], 14 nM. Further, the Ki in test [7] was 59 nM.

As to `CN1CCCN(c2nc3ccccc3c3c2CCCC3)CC1`, the inhibition constant (Ki) in test [2] stood at 4.8 nM.

Take `CN1CCN(c2nc3ccccc3c3ccccc23)CC1`: the inhibition constant Ki in test [1] is 1.91 nM; in test [2], 1.9 nM.

On to `CN1CCN(c2nc3ccccc3c3c2CCCC3)CC1`, for which the Ki in test [3] is 2800 nM; in test [4] it was over 4000 nM; in test [5] it was 3000 nM; in test [6], 4400 nM; in test [1], 0.229 nM; in test [2] it was 0.23 nM. In test [7], this compound had a Ki of 12000 nM.

Compound `c1ccc2c3c(c(N4CCNCC4)nc2c1)CCCC3` gave an inhibition constant (Ki) in test [2] of 1.7 nM.

As for `O=[N+]([O-])c1ccc2nc(N3CCNCC3)ccc2c1` [6-NITROQUIPAZINE], the inhibition constant (Ki) in test [2] turned out to be 58 nM; in test [7], 0.12 nM.

The compound `CCCN(CCC)C1CCc2cccc(O)c2C1` (stereo not given) [8-OH-DPAT] came in with an inhibition constant Ki in test [2] of 1.2 nM.

Consider `c1ccc2nc(N3CCNCC3)ccc2c1` [QUIPAZINE], for which the values for the Ki in test [4] and in test [6] were 310 nM and 190 nM, respectively.
